The test system of one assay is Bacillus licheniformis. Kind of assay: Inhibition of Bacillus licheniformis beta-lactamase BS3 in 50 mM phosphate buffer at pH 7.2 at 100 uM; values are per cent of control.
For assay [1], the target named is Beta-lactamase OXA-10 (Pseudomonas aeruginosa) (UniProt P14489). As to the kind of experiment: Inhibition of Pseudomonas aeruginosa beta-lactamase Oxa-10 in 50 mM phosphate buffer at pH 7.2 at 100 uM; values are per cent of control.
The test system of the next assay is Enterobacter cloacae. As to the kind of experiment: Inhibition of Enterobacter cloacae beta-lactamase P99 in 50 mM phosphate buffer at pH 7.2 at 100 uM; values are per cent of control.
The nature of assay [2]: Inhibition of beta-lactamase TEM1 in 25 mM acetate buffer at pH 5. The method, boiled down:
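Hydrolysis rates were measured without and with inhibitor at varying concentrations. Ki was derived from a plot of V0/Vi against inhibitor concentration. Performed three times.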

Assay [3] in a line: Inhibition of beta-lactamase TEM1 in 50 mM phosphate buffer at pH 7.2 at 2 mM.
The target in assay [4] is T1, Imipenem-hydrolyzing beta-lactamase (Enterobacter cloacae) (UniProt P52663).
T1 sequence (whole entry): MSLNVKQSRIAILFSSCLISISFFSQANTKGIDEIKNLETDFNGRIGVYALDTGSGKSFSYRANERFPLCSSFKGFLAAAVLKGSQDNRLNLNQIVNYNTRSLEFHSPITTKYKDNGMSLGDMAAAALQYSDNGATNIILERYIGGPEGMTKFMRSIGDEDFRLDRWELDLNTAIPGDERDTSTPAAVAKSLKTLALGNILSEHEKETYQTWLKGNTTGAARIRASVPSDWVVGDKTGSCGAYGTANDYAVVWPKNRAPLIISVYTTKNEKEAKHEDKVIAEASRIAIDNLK
As to the kind of experiment: Inhibition of Enterobacter cloacae beta-lactamase NMCA in 50 mM phosphate buffer at pH 7.2 at 100 uM; values are per cent of control.

Assay [5] in a line: Inhibition of Bacillus licheniformis beta-lactamase BS3 in 25 mM acetate buffer at pH 5. The method, boiled down:
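Purified BS3 (1–100 nM) mixed with inhibitor and the chromogenic substrate nitrocefin. Ki obtained from a plot of V0/Vi (uninhibited over inhibited hydrolysis rate) against inhibitor concentration. Three independent runs.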

A short description of assay [6]: Inhibition of beta-lactamase TEM1 in 50 mM phosphate buffer at pH 7.2 at 0.2 mM.
The subject of assay [7] is beta-lactamase BcII (Bacillus cereus). Kind of assay: Inhibition of Bacillus cereus beta-lactamase Bc2 in 50 mM phosphate buffer at pH 7.2 at 100 uM; values are per cent of control.

Sequence of Beta-lactamase OXA-10 (Pseudomonas aeruginosa) (P14489 whole entry): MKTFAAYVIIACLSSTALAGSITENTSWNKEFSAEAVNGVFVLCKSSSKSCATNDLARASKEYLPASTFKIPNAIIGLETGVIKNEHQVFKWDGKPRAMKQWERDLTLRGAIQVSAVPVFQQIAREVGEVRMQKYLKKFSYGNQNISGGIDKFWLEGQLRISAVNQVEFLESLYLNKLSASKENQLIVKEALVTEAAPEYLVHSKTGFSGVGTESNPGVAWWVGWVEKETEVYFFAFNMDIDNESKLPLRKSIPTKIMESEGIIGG

For the molecule `NC(CC(=O)O)(CC(=O)O)C(=O)O`, the residual activity (commonly what remains of the control signal, in per cent) in the assay with Bacillus licheniformis came out at 88%; in assay [1], 100%; in the assay on Enterobacter cloacae it was 81%; in [3], 95%; in assay [4] it was 94%. In addition, affinity in assay [2] was put at a Ki of 150 µM.

As for `O=C(O)CC(O)(CC(=O)O)C(=O)O` [CITRIC ACID], the results for the Ki in assay [5] and in assay [2] were 490 µM and 730 µM, respectively.

Take `O=C(O)CC(C(=O)O)C(O)C(=O)O` (stereo unspecified) [ISOCITRATE]: the figures for the inhibition constant (Ki) in [5] and in assay [2] were 2200 µM and 1500 µM, respectively.

As for `CCOC(=O)CC(N)(CC(=O)OCC)C(=O)OCC`, the residual activity was found to be 82% with Bacillus licheniformis; 98% in [1]; 87% with Enterobacter cloacae; 71% in assay [6]; 60% in assay [4]; 92% in [7].

These data come from ChEMBL document CHEMBL1157434, “2-Aminopropane-1,2,3-tricarboxylic acid: Synthesis and co-crystallization with the class A beta-lactamase BS3 of Bacillus licheniformis” (Bioorg Med Chem Lett, 2008).
